Compounds with a hit are over-represented: about 2.9% of the library has one in this group of screens.
KLK7 zymogen act: proKLK7 zymogen activators, primary screen, biochemical, fluorescence intensity; Kallikrein-7 (Homo sapiens), P49862; purified proKLK7, EDANS-DABCYL substrate fluorescence; 100% is mature enzyme control, 0% vehicle; activation, % at 7 µM; actives 0.9% (n = 370,000);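 active = activation above the mean of all tested compounds plus 3 SD, computed per campaign excluding outliers beyond control limits, cut at about 13% in these data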
Target sequence (P49862 whole entry, looked up): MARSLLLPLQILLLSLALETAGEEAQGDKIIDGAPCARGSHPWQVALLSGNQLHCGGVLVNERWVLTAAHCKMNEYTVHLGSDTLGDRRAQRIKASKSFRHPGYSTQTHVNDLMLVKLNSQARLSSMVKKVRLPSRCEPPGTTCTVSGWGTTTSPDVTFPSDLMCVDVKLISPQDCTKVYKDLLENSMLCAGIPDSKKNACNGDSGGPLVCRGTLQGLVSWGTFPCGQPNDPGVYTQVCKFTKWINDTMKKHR
CRFR2-BP ag: agonists of CRF-BP/CRF-R2 complex, primary screen, cell-based, HEK293, calcium dye fluorescence, uHTS. CRF-binding protein / CRF receptor 2 complex (human). calcium dye fluorescence (FLIPR); percent of saturating CRF peptide response. activation, % at 13.2 µM. actives 0.46% (n = 350,000). AID 588473, 2011;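 active = activation of at least 50%, plus an integration ratio under a set limit after plate pattern correction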;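 also: plate controls were neutral control wells without compound for no effect and CRF at EC100 for full effect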
CRFBP-R2 block: antagonists of CRF-BP/CRF-R2 complex, primary screen, cell-based, HEK293, calcium dye fluorescence, uHTS | CRF-induced calcium fluorescence | inhibition, % at 11.8 µM | actives 0.59% (n = 350,000) | AID 588475, 2011;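 active = inhibition of the ligand-induced calcium signal above about 50% at the single tested concentration, limit read from the data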
NRP1-CendR mod: modulators of CendR peptide binding to NRP-1, primary screen, biochemical, fluorescence polarization, uHTS. actives 0.85% (n = 360,000). AID 602438, 2012. inhibition, % at 25 µM. FAM-RPARPAR peptide binding to NRP-1. Neuropilin-1 (Homo sapiens), O14786;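 active = inhibition or corrected inhibition above about 18%, plus a signal ratio from 0.5 to 1.5, limit read from the data, passing the limit was not always enough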
DDE Tn7 FP inh: inhibitors of Tn7 peptide binding to fibrin DD(E), primary screen, biochemical, fluorescence polarization, human fibrin, Tn7 probe; Fibrinogen beta chain (Homo sapiens), P02675; FP displacement of FITC-Tn7 peptide from fibrin DD(E); 0% = median of compound wells per plate; inhibition, % at 8.3 µM; actives 0.13% (n = 370,000); AID 720508, 2013;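 active = inhibition above the mean of compounds falling within the control limits plus 3 SD of them, cut at about 14% in these data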;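 also: 0% = plate median of compound wells and 100% = 10 µM Aha-Tn7 peptide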
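Assay system: Human clot-derived fibrin DD(E) complex | Buffer or medium: Tris/NaCl/CaCl2 buffer, pH 7.8 | Repeats: One replicate per compound | Benchmarks: Aha-Tn7 high control | Measure: % inhibition scaled between sample-field median and high-control FP | Schedule: 10 min plus 3 h, room temperature | Signal: Fluorescence polarization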
Tn6 DDE FP: inhibitors of Tn6 peptide binding to fibrin DD(E), primary screen, biochemical, fluorescence polarization, human fibrin, Tn6 probe | inhibition, % at 8.3 µM | Fibrinogen beta chain (Homo sapiens), P02675 | actives 0.21% (n = 370,000) | Fibrin DD(E) TRITC-Tn6 fluorescence polarization displacement;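 active = inhibition above a per-campaign cutoff: mean of compounds within control limits plus 3 SD, cut at about 15% in these data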;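 also: 0% = median of all compound wells on the plate and 100% = blocking peptide control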
KLK7 act conf: proKLK7 zymogen activators, confirmation, biochemical, fluorescence intensity, triplicate. shares compounds with KLK7 zymogen act. purified proKLK7, EDANS-DABCYL substrate fluorescence; scaled: vehicle 0, mature enzyme 100. activation, % at 7 µM. actives 68% (n = 3,200). AID 686949, 2013;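 active = activation, as change over the incubation, above the mean of all tested compounds plus 3 SD, cut at about 13% in these data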
EDANS interfere: EDANS-DABCYL substrate optical interference, artefact control for kallikrein-7 zymogen activator project, biochemical, fluorescence intensity, high throughput; shares compounds with KLK7 zymogen act; no enzyme, 4 h; solvent 0%, active enzyme control 100%; activation, % at 7 µM; actives 80% (n = 3,200); AID 686952, 2013;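 active = activation above the all-compound mean plus 3 SD, ignoring values outside control-based bounds, cut at about 4.8% in these data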;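 also: value is the 4 h activation minus the activation read at time zero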
Numbers without * were called inactive; . = not tested or not shown.

SMILES	KLK7 zymogen act	CRFR2-BP ag	CRFBP-R2 block	NRP1-CendR mod	DDE Tn7 FP inh	Tn6 DDE FP	KLK7 act conf	EDANS interfere
COc1cccc2sc3cc(NCc4ccc5c(c4)OCO5)ccc3c(=O)c12	42*	-2	-1	6	-4	-3	47*	46*
CCCCc1cc(=O)oc2cc(OCC(=O)N3CCOCC3)ccc12	0	1	-4	4	3	-3	.	.
CN1c2ccccc2Oc2nnc(Cl)cc21	13*	-2	-4	2	1	7	28*	34*
O=C(CN1CCCc2ccccc21)NCc1ccc(Cl)cc1	0	.	.	.	7	-9	.	.
COCCNC(=O)/C(C#N)=C/c1c(N2CCN(c3ccccc3)CC2)nc2c(C)cccn2c1=O	11	-2	23	11	-2	4	.	.
O=C(NNC(=O)c1cccc2ccccc12)c1ccc(Cl)c(Cl)c1	0	-4	8	-18	-3	-2	.	.
COc1cccc(-c2nc3ccccc3s2)c1O	25*	3	-52	5	-2	-4	-3	-4
COC[C@H]1CCCN1c1ccc2c(c1)OCCCN(C1CC1)S2(=O)=O	0	.	.	.	-8	3	.	.
CCOC(=O)c1cc2c(=O)n3ccccc3nc2n(C(C)C)c1=NC(=O)c1ccncc1	37*	-2	15	-9	3	9	56*	62*
Cc1ccc(S(=O)(=O)c2c(N)n(-c3ccccc3)c3nc4ccccc4nc23)cc1	-18	1	-2	-12	2	6	.	.
CCOC(=O)c1cc2c(=O)n3ccccc3nc2n(CCCOC)c1=NC(=O)C(C)(C)C	22*	0	-2	-10	0	2	15*	15*
CCCCNC(=O)C[C@H]1C[C@@]2(C(=O)OC)C(=C[C@H](C3CCCC3)O[C@@H]2C)N(Cc2cccc3ccccc23)C1=O	1	.	.	.	-6	0	.	.
O=C(Nc1ccccc1)c1ccccc1N=Cc1cccc(O)c1	32*	-5	-9	13	3	-3	15*	17*
CCOc1ccccc1C(=O)Nc1ccc(C(=O)NCC2COc3ccccc3O2)cc1 (stereo not drawn)	-1	.	.	.	-1	1	.	.
Cn1c(=O)c2c(ncn2Cc2ccccc2)n(C)c1=O	0	2	-20	-4	2	-1	.	.
CCCC[C@@H]1C(=O)N2N=Cc3cscc3[C@H]2N2N=Cc3cscc3[C@@H]12	0	.	.	.	12	-2	.	.
COCCCNC(=O)CC1C[C@H](C(=O)N(C(C)C)C(C)C)[C@@]2(C)c3[nH]c4ccccc4c3CCN2C1=O (stereo partly drawn)	1	0	-6	11	-5	-1	.	.
CC(C)CN1C(=O)[C@@]2(CC(=O)N(C)C2c2ccccc2)c2cc(-n3cc(CO)nn3)ccc21 (stereo partly drawn)	0	.	.	.	-1	9	.	.
O=Cc1c(Cl)nc2ccccn2c1=O	42*	6	-4	-33	2	-5	22*	20*
CCCC(=O)NCCCCNC(=O)CCC	0	-1	9	0	3	4	.	.
COc1cc2c(cc1OC)-c1cc(OCCN3CCOCC3)nc(=O)n1CC2	77*	-1	-6	-47	-1	-4	69*	64*
Cc1cccc(NC(=S)NC(=O)CCc2ccccc2)c1C	0	0	-26	2	4	15	.	.
